What was measured:
[1] = preclinical model; cited from earlier work
TS543 glioblastoma = assay: Ex vivo NIRF imaging of sliced brains; assay type: in vivo, mouse; settings: TS543 model, brain slices 48 hours after probe injection, mean±SEM
Method in brief: (§1)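 Test probe (1 nmol) injected via tail vein; controls were 1 nmol nonspecific RAD-peptide dye conjugate and a blocking mix (1 nmol probe plus 20 nmol unlabeled cRGD). Mice were killed at 48 h; whole brains were sliced coronally and imaged on Odyssey (800 nm channel, sensitivity 5, 21 μm resolution). Signal was background-subtracted and area-weighted, tumor vs corresponding normal brain; tumor confirmed by H&E.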

RCAS-PDGF glioblastoma = assay: Ex vivo NIRF imaging of sliced brains; assay type: in vivo, mouse; settings: RCAS-PDGF model, brain slices 48 hours after probe injection, mean±SEM
Method in brief: as §1

U-87 MG glioblastoma = assay: Ex vivo NIRF imaging of sliced brains; assay type: in vivo, mouse; settings: U-87 MG model, brain slices 48 hours after probe injection, mean±SEM
Method in brief: as §1

Molecule | Toxicity [1] | T/N ratio ex vivo (area-normalized fluorescence-800, tumor vs normal brain) (TS543 glioblastoma) | T/N ratio ex vivo (area-normalized fluorescence-800, tumor vs normal brain) (RCAS-PDGF glioblastoma) | T/N ratio ex vivo (area-normalized fluorescence-800, tumor vs normal brain) (U-87 MG glioblastoma)
CC1(C)C(=CC=C2CCCC(C=CC3=[N+](CCCCCC(=O)[O-])c4ccc(S(=O)(=O)[O-])cc4C3(C)C)=C2Oc2ccc(S(=O)(=O)[O-])cc2)N(CCCCS(=O)(=O)[O-])c2ccc(S(=O)(=O)[O-])cc21.[Na+].[Na+].[Na+].[Na+] [IRDye 800CW] | good results |  |  | 
IRDye 800CW-conjugated cyclic Arg-Ala-Asp-D-Phe-Lys (head to tail) [IRDye 800CW-RAD, IRDye 800CW-conjugated cyclic Arg-Ala-Asp-D-Phe-Lys peptide] |  | 11.6±1.0 | 11.6±1.1 | 10.5±1.0

Reference: paper PMC3733255 (Clinical cancer research : an official journal of the …, 2012)
